From ChEMBL document CHEMBL1158389, “Highly twisted adamantyl arotinoids: synthesis, antiproliferative effects and RXR transactivation profiles” (Eur J Med Chem, 2009)
The source made the active and inactive calls. The calls are words filed in the database; no cut-off is given here.

Key:
PC-3 = test: Antiproliferative activity against human PC3 cells at 4 uM after 48 hrs by MTT assay; assay type: functional; conditions: PC-3, 48 h
How it was run: (§1)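 Epithelial cancer lines came from ATCC and were seeded the day before in complete medium: PC-3, SkOV3 and A549 at 3,000/well; MiaPaCa-2 and BxPC-3 at 4,000; T-47D and MDA-MB-468 at 5,000. Medium was switched to 0.5% FBS just before exposure to 4 μM. Read-out was MTT (4 h, 37 °C), SDS/HCl solubilisation, A595 minus cell-free blank. Growth inhibition was taken versus DMSO (≤0.1% v/v) controls, ≥2 experiments in triplicate.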

SK-OV-3 = test: Antiproliferative activity against human SKOV3 cells at 4 uM after 48 hrs by MTT assay; assay type: functional; conditions: SK-OV-3, 48 h; how it was run: as §1
A549 = test: Antiproliferative activity against human A549 cells at 4 uM after 72 hrs by MTT assay; assay type: functional; conditions: A549, 72 h; how it was run: as §1
MIA PaCa-2 = test: Antiproliferative activity against human MIAPaCa2 cells at 4 uM after 48 hrs by MTT assay; assay type: functional; conditions: MIA PaCa-2, 48 h; how it was run: as §1
BXPC-3 = test: Antiproliferative activity against human BxPC3 cells at 4 uM after 48 hrs by MTT assay; assay type: functional; conditions: BXPC-3, 48 h; how it was run: as §1
T47D = test: Antiproliferative activity against human T47D cells at 4 uM after 48 hrs by MTT assay; assay type: functional; how it was run: as §1
MDA-MB-468 = test: Antiproliferative activity against human MDA-MB-468 cells at 4 uM after 48 hrs by MTT assay; assay type: functional; conditions: MDA-MB-468, 48 h; how it was run: as §1
Jurkat [1] = test: Antiproliferative activity against human Jurkat T cells at 62.5 nM after 48 hrs by MTT assay; assay type: functional, cell-based
How it was run: (§2)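 Jurkat T cells were resuspended at 10^5 cells/mL in RPMI with 0.5% FBS (10,000/well) and seeded immediately before dosing at 62.5 nM–2 μM for two days. Viability was read by MTT (4 h, 37 °C), formazan dissolved in 10% SDS/10 mM HCl, A595 with cell-free background subtracted. Values are relative to DMSO controls (≤0.1% v/v); at least two experiments in triplicate.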

[2] = target: T1, Retinoic acid receptor alpha (Homo sapiens) (UniProt P10276); test: Transactivation of Gal4-LBD fused human RARalpha (156 to 454) transfected in african green monkey CV1 cells assessed as luciferase activity at 2 uM after 6 hrs by Dual-light chemiluminescent assay; assay type: cell-based; conditions: CV-1
T1 sequence (whole entry): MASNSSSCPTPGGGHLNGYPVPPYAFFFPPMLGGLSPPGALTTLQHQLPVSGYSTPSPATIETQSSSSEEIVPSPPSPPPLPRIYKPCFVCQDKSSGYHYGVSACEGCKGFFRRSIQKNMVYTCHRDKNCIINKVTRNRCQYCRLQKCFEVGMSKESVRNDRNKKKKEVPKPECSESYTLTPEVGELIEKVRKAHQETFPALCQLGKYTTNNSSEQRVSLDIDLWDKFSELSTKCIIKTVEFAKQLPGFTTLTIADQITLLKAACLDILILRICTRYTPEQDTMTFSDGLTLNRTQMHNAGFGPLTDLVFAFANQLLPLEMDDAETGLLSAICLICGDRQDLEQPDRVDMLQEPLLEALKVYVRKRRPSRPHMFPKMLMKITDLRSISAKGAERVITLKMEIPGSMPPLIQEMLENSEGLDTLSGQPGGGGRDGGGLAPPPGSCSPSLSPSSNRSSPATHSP

[3] = target: T2, Retinoic acid receptor beta (Homo sapiens) (UniProt P10826); test: Transactivation of Gal4-LBD fused human RARbeta (169 to 448) transfected in african green monkey CV1 cells assessed as luciferase activity at 2 uM after 6 hrs by Dual-light chemiluminescent assay; assay type: cell-based; conditions: CV-1
T2 sequence (whole entry): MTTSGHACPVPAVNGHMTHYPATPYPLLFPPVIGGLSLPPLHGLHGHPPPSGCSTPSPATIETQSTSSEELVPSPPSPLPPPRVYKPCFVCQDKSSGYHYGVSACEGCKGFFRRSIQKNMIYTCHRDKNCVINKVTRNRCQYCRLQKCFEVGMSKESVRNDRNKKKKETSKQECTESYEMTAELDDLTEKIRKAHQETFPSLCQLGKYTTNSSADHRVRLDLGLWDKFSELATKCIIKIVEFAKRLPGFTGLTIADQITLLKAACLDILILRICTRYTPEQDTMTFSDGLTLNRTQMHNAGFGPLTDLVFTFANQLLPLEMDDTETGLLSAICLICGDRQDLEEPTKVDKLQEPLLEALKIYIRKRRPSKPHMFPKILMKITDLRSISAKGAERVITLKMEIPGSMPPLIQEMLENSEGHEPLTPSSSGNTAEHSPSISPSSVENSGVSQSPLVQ
How it was run: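 Transfected CV-1 cells carried Gal4-LBD constructs: hRARα 156–462, hRARβ 169–448, hRARγ 178–454 or mRXRα 218–467. Transfection used 10 ng Gal4-LBD, 100 ng UAS-luciferase and 25 ng β-gal vector. After 16 h the medium was changed to 5% charcoal-treated FBS. Cells were stimulated with 2 μM analog for 6 h (RARα, RARβ, RXRα) or 20 h (RARγ). Reference agonists were 1 μM atRA (RARα) and 1 μM 9cRA (RXRα). Luciferase and β-galactosidase were read by chemiluminescence.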

[4] = target: T1, Retinoic acid receptor alpha (Homo sapiens); test: Inhibition of transactivation activity of Gal4-LBD fused human RARalpha (156 to 454) transfected in atRA-stimulated african green monkey CV1 cells at 0.2 uM after 6 hrs by Dual-light chemiluminescent assay; assay type: cell-based
How it was run: (§3)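 Gal4 DBD (1–147) was fused to hRARα (156–462) or hRARβ (169–448) LBD. CV-1 cells (20,000/well) were co-transfected with 10 ng Gal4-LBD, 100 ng UAS-luciferase and 25 ng β-gal vector. After 16 h the medium was replaced with medium containing 5% charcoal-treated FBS. Cells got atRA plus test compound at 10-, 40- or 200-fold excess (0.2, 0.8, 4 μM) for 6 h. Luciferase and β-galactosidase were read by chemiluminescence.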

[5] = target: T2, Retinoic acid receptor beta (Homo sapiens); test: Inhibition of transactivation activity of Gal4-LBD fused human RARbeta (169 to 448) transfected in atRA-stimulated african green monkey CV1 cells at 4 uM after 6 hrs by Dual-light chemiluminescent assay; assay type: cell-based; conditions: CV-1; how it was run: as §3
Jurkat [6] = test: Antiproliferative activity against human Jurkat T cells at 2 uM after 48 hrs by MTT assay; assay type: functional, cell-based; how it was run: as §2
[7] = target: T3, Retinoic acid receptor gamma (Homo sapiens) (UniProt P13631); test: Inhibition of transactivation activity of Gal4-LBD fused human RARgamma (178 to 454) transfected in atRA-stimulated african green monkey CV1 cells at 4 uM after 20 hrs by Dual-light chemiluminescent assay; conditions: CV-1
T3 sequence (whole entry): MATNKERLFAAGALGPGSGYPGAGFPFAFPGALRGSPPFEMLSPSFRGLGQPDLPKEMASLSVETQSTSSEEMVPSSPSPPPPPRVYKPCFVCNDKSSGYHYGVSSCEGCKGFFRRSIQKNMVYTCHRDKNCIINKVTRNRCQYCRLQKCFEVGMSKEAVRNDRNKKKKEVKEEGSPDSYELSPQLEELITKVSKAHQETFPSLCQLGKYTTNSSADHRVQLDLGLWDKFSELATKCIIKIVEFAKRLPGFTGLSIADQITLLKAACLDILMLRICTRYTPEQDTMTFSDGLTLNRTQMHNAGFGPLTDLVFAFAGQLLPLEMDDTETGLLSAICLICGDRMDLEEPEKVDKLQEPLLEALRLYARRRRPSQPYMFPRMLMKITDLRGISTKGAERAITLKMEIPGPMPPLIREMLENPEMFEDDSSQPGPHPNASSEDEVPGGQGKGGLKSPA

Jurkat [8] = test: Antiproliferative activity against human Jurkat T cells after 48 hrs by MTT assay
[9] = target: T1, Retinoic acid receptor alpha (Homo sapiens); test: Inhibition of transactivation activity of Gal4-LBD fused human RARalpha (156 to 454) transfected in atRA-stimulated african green monkey CV1 cells at 4 uM after 6 hrs by Dual-light chemiluminescent assay; assay type: cell-based; conditions: CV-1; how it was run: as §3
[10] = target: T4, Retinoic acid receptor RXR-alpha (Mus musculus, UniProt P28700); test: Transactivation of Gal4-LBD fused mouse RXRalpha (218 to 467) transfected in african green monkey CV1 cells assessed as luciferase activity at after 6 hrs by Dual-light chemiluminescent assay; assay type: cell-based, CV-1
T4 sequence (P28700 whole entry): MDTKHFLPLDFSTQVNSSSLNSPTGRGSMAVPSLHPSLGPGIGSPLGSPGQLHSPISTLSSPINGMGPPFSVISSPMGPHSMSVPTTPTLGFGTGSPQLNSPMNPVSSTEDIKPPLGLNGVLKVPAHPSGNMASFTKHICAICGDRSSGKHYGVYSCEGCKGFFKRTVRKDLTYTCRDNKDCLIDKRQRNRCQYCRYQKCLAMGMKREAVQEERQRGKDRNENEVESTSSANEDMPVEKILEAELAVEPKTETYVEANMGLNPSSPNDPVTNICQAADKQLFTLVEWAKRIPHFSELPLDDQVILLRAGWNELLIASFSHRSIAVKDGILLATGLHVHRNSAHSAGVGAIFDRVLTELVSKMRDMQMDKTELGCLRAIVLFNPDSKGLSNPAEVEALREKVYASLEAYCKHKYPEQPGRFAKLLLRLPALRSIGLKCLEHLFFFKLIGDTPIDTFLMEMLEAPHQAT

Jurkat [11] = test: Induction of apoptosis in human Jurkat T cells assessed as induction of DEVDase activity at 1 uM after 4 hrs by fluorescence assay; assay type: functional, cell-based
How it was run: (§4)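 Jurkat cells (40,000/well, 10^6 cells/mL, RPMI with 0.5% FBS) were treated for 4 h; controls got 0.1% DMSO. Lysis was in CE buffer (PIPES pH 7, NP-40, cytochalasin B, protease inhibitors) for 30 min at 4 °C. Lysates were mixed with 2x caspase buffer (HEPES pH 7.4, CHAPS, sucrose) holding 100 μM Ac-DEVD-AFC and incubated at 37 °C for 30 min. AFC was read every 2 min, ex 390/em 510 nm.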

Jurkat [12] = test: Induction of apoptosis in human Jurkat T cells assessed as induction of DEVDase activity at 4 uM after 4 hrs by fluorescence assay; assay type: functional, cell-based; how it was run: as §4

SMILES | inhibition at 4 µM (PC-3) [%] | inhibition at 4 µM (SK-OV-3) [%] | inhibition at 4 µM (A549) [%] | inhibition at 4 µM (MIA PaCa-2) [%] | inhibition at 4 µM (BXPC-3) [%] | inhibition at 4 µM (T47D) [%] | inhibition at 4 µM (MDA-MB-468) [%] | Activity (Jurkat [1]) | Activity [2] | Activity [3] | inhibition ([4]; CV-1, 0.2 uM) | Activity [5] | Activity (Jurkat [6]) | Activity [7] | IC50 (Jurkat [8]) [nM] | inhibition [9] [%] | EC50 [10] [nM] | Activity (Jurkat [11]) | Activity (Jurkat [12]) | inhibition ([4]; CV-1, 4 uM, in the assay text read “at 4 uM” for “at 0.2 uM”) [%]
Cc1cc(O)c(C23CC4CC(CC(C4)C2)C3)cc1-c1ccc(CC(=O)O)cc1Cl | 66.7 | 30.3 | 15.9 | 26.8 | 49.2 | 29.1 | 11.1 | inactive | inactive | inactive | inactive | inactive | Active | inactive | – | – | – | – | – | –
COCCOCOc1cc(C)c(-c2ccc(/C=C/C(=O)O)cc2Cl)cc1C12CC3CC(CC(C3)C1)C2 | 72 | 80.1 | 51.1 | 63.3 | 45.8 | 29.1 | 42 | – | inactive | inactive | inactive | inactive | – | inactive | 1870 | 27 | 600 | – | – | –
C/C(=C/c1ccc(C(=O)O)cc1)c1ccc(O)c(C23CC4CC(CC(C4)C2)C3)c1 | 92.3 | 67 | 79 | 76.1 | 95.7 | 62.7 | 76.7 | – | inactive | inactive | – | – | – | – | 82 | – | – | Active | Active | –
COCCOCOc1ccc(C(=O)/C=C/c2ccc(C(=O)O)cc2)cc1C12CC3CC(CC(C3)C1)C2 | 92.1 | 61.5 | 42.1 | 74.9 | 96.6 | 50.6 | 72.4 | – | inactive | inactive | – | Active | – | Active | 287 | – | – | Active | Active | 90
Cc1cc(O)c(C23CC4CC(CC(C4)C2)C3)cc1-c1ccc(/C=C/C(=O)O)cc1Cl | 68.7 | 65.1 | 23.7 | 26.3 | 36 | 24.2 | 24.9 | inactive | inactive | inactive | inactive | inactive | – | inactive | 1410 | – | 576 | – | – | –
Cc1cc(O)c(C23CC4CC(CC(C4)C2)C3)cc1-c1ccc2cc(C(=O)O)ccc2c1Cl | 97.7 | 87 | 88.1 | 91.5 | 94.7 | 55.8 | 59.2 | – | inactive | inactive | inactive | inactive | – | inactive | 435 | 27 | – | Active | – | –
